This note sets out measurements from ChEMBL document CHEMBL4011607 (J Med Chem, 2017).

A short description of data set [1]: (§1) Volume of distribution at steady state in rat at 0.5 mg/kg, iv. It counts as ADME, organism-based. To be noted: in vivo, read-out: Vdss. In short, it runs like this:
(§2)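 Rats received 0.5 mg/kg iv as a solution in DMSO. Clearance, half-life and Vdss are taken from the plasma profile. Unbound clearance is total clearance divided by plasma fraction unbound.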

Data set [2] relates to Rattus norvegicus. Nature of the data set: Unbound clearance in rat at 0.5 mg/kg, iv. In kind it is ADME, organism-based. To be noted: in vivo. The gist of the method: as §2
The nature of data set [3]: Intrinsic clearance in rat liver microsomes at 1 uM after 40 mins by LC-MS/MS assay. It counts as ADME, microsome. To be noted: read-out: CLH.
The nature of data set [4]: Intrinsic clearance in dog liver microsomes at 1 uM after 40 mins by LC-MS/MS assay. Conditions: read-out: CLH. In kind it is ADME, Canis lupus familiaris, microsome.
Data set [5] is described as follows: Intrinsic clearance in human liver microsomes at 1 uM after 40 mins by LC-MS/MS assay. To be noted: read-out: CLH. In kind it is ADME, microsome.
Data set [6] in a line: (§3) Clearance in dog at […], iv. It counts as ADME, organism-based, Canis lupus familiaris. To be noted: in vivo.
Data set [7] can be described thus: (§4) Oral bioavailability in dog at 2 mg/kg. It counts as ADME, organism-based, Canis lupus familiaris. Conditions: in vivo. In short, it runs like this: (§5)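 Single oral dose in solution in 1% Tween 80/2.0% HPMC, 97% water, pH 10 with KOH; rat 10 mg/kg, dog 2 mg/kg. Plasma profile gives AUC, tmax and %F.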
Data set [8] can be described thus: (§6) Volume of distribution at steady state in dog at […], iv. In kind it is ADME, organism-based, Canis lupus familiaris. To be noted: in vivo, read-out: Vdss.
Data set [9] can be described thus: (§7) Half life in rat at 0.5 mg/kg, iv. In kind it is ADME, organism-based. Conditions: in vivo. The gist of the method: as §2
Data set [10] in a line: (§8) Half life in dog at […], iv. To be noted: in vivo. In kind it is ADME, organism-based, Canis lupus familiaris.
Data set [11] can be described thus: Oral bioavailability in rat at 10 mg/kg. To be noted: in vivo. It counts as ADME, organism-based. The gist of the method: as §5
Data set [12] relates to Canis familiaris. Nature of the data set: Unbound clearance in dog at […], iv. Further: dose 0.25 mg/kg. It counts as ADME, organism-based, Canis lupus familiaris. To be noted: in vivo.
A short description of data set [13]: (§9) Clearance in rat at 0.5 mg/kg, iv. It counts as ADME, organism-based. To be noted: in vivo. The gist of the method: as §2
The nature of data set [14]: Chemical stability of compound in 1N NaOH assessed as amide bond hydrolysis at room temperature. It counts as physicochemical.
Data set [15] relates to Canis familiaris. Described as §4. In kind it is ADME, organism-based, Canis lupus familiaris. Conditions: in vivo. In short, it runs like this:
as §5

The subject of data set [16] is Canis familiaris. As to the kind of experiment: Drug metabolism in po dosed dog assessed as racemization after 24 hrs. It counts as ADME, organism-based, Canis lupus familiaris. To be noted: in vivo. In short, it runs like this:
(§10)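 A related atropisomeric analogue was dosed to preclinical species and checked in vivo for interconversion to the other atropisomer. Monkey iv, 1 h; rat iv, 1 h; dog po, 24 h; mouse po, 12 h.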

In another data set the test system is Mus musculus. Nature of the data set: Drug metabolism in po dosed mouse assessed as racemization after 12 hrs. In kind it is ADME, organism-based. To be noted: in vivo. The gist of the method:
as §10

Data set [17] deals with Rattus norvegicus. Nature of the data set: Drug metabolism in iv dosed rat assessed as racemization after 1 hr. To be noted: in vivo. It counts as ADME, organism-based. In short, it runs like this: as §10
In another data set the test system is Rhesus monkey. As to the kind of experiment: Drug metabolism in iv dosed monkey assessed as racemization after 1 hr. To be noted: in vivo. In kind it is ADME, organism-based, Macaca mulatta. The gist of the method: as §10
The next data set concerns Plasma. As to the kind of experiment: Plasma concentration in po dosed capsaicin-induced nociception pain C57BL/6 mouse model administered 4 hrs prior to capsaicin challenge. In kind it is ADME, organism-based. To be noted: in vivo.
Data set [18] can be described thus: AUC in dog at 2 mg/kg, po. In kind it is ADME, organism-based, Canis lupus familiaris. To be noted: in vivo. The gist of the method: as §5
Data set [19] concerns Rattus norvegicus. The data set is described as §1. In kind it is ADME, organism-based. Conditions: in vivo. The gist of the method: as §2
Data set [20] is described as follows: Chemical stability of compound in water assessed as racemization at above 100 degC. Conditions: buffer. In kind it is physicochemical. In short, it runs like this: (§11)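 Racemization kinetics of the atropisomer were examined in neutral media (toluene, water) and basic media (NaOH) with heating above 100 °C.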
Data set [21] is described as follows: AUC in rat at 10 mg/kg, po. It counts as ADME, organism-based. Conditions: in vivo. In short, it runs like this:
as §5

Data set [22] has as its system Canis familiaris. The description is as §3. In kind it is ADME, organism-based, Canis lupus familiaris. To be noted: in vivo.
The nature of data set [23]: Chemical stability of compound in toluene assessed as racemization at above 100 degC. In kind it is physicochemical. In short, it runs like this: as §11
For data set [24], the system named is Canis familiaris. The description is as §6. Conditions: in vivo. In kind it is ADME, organism-based, Canis lupus familiaris.
The test system of data set [25] is Rattus norvegicus. The data set is described as §7. In kind it is ADME, organism-based. To be noted: in vivo. The gist of the method:
as §2

In data set [26] the test system is Canis familiaris. Described as §8. In kind it is ADME, organism-based, Canis lupus familiaris. To be noted: in vivo.
The nature of data set [27]: Chemical stability of compound assessed as racemization in presence of HCL at 100 degC after 1 hr. In kind it is physicochemical. Conditions: buffer. The gist of the method:
(§12)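 Racemization of the atropisomer was followed in 10% HCl under two conditions: 37 °C for 24 h and 100 °C for 1 h.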

Data set [28] is described as follows: Chemical stability of compound in NaOH assessed as racemization at above 100 degC. It counts as physicochemical. The gist of the method: as §11
Data set [29] in a line: Tmax in rat at 10 mg/kg, po. In kind it is ADME, organism-based. To be noted: in vivo. In short, it runs like this:
as §5

Data set [30] can be described thus: Chemical stability of compound assessed as racemization in presence of HCL at 37 degC after 24 hrs. To be noted: buffer. In kind it is physicochemical. The gist of the method:
as §12

The subject of data set [31] is Rattus norvegicus. The data set is described as §9. In kind it is ADME, organism-based. Conditions: in vivo. In short, it runs like this:
as §2

Data set [32] can be described thus: Tmax in dog at 2 mg/kg, po. It counts as ADME, organism-based, Canis lupus familiaris. Conditions: in vivo. In short, it runs like this:
as §5

Consider `COc1cc(-c2cccc(OC(F)F)c2)c(F)cc1-n1c(=O)ccc2cc(S(=O)(=O)Nc3ccon3)ccc21`, for which the Vd in data set [1] was found to be 2.2 L/kg; in data set [8], 0.22 L/kg. Besides, the CL free in the data set with Rattus norvegicus [2] came out at 3780 mL/min/kg; in the data set with Canis familiaris [12], 43.3 mL/min/kg. The microsomal CLint at 1 µM in data set [3], in [4] and in data set [5] was < 5 µL/min/mg each time. Further, the results for the clearance in data set [6] and in [13] were 0.3 mL/min/kg and 15.2 mL/min/kg, respectively. Also, the bioavailability in [7] was 54%; in data set [11] it was 30%. Besides, the half-life is 1.8 h in data set [9] and 11 h in [10].

For the molecule `COc1cc(C(F)(F)F)ccc1N1C(=O)COc2cc(S(=O)(=O)Nc3nccs3)ccc21`, in data set [14], the Stability entry is listed as “Unstable”.

For `COc1cc(-c2cccc(F)c2)c(Cl)cc1-n1c(=O)ccc2cc(S(=O)(=O)Nc3ccon3)cnc21`, the Stability entry is recorded as “Unstable”.

Take `COc1cc(-c2cc(OC)c(-n3c(=O)ccc4cc(S(=O)(=O)Nc5ncccn5)ccc43)cc2F)ccc1Cl`: the Vd was found to be 1.3 L/kg in data set [1] and 0.47 L/kg in data set [8]. The CL free came out at 1670 mL/min/kg in the data set on Rattus norvegicus [2] and 96.7 mL/min/kg with Canis familiaris [12]. The microsomal CLint at 1 µM in data set [3] was 12 µL/min/mg; in data set [4], < 5 µL/min/mg; in data set [5] it was < 5 µL/min/mg. Also, the clearance was 0.583 mL/min/kg in data set [6] and 8.33 mL/min/kg in data set [13]. In addition, the F in the data set with Canis familiaris [15] worked out at 157%. Moreover, the half-life in [9] is 2.4 h; in [10], 12 h. The bioavailability in data set [11] was 55%.

Regarding `COc1cc(-c2ccc(F)c(C)c2)c(F)cc1-n1c(=O)ccc2cc(S(=O)(=O)Nc3ccon3)ccc21`, the Stability result was “Unstable”. Also, in [1], the Vd was 1.5 L/kg. Moreover, the CL free in the data set with Rattus norvegicus [2] came to 1680 mL/min/kg. In addition, in data set [3], the microsomal CLint at 1 µM was determined as 16 µL/min/mg. Further, the Drug metabolism result in the data set with Canis familiaris [16] was “Metabolite_Notdetected”. Besides, in data set [4], the microsomal CLint at 1 µM was < 5 µL/min/mg. Further, the microsomal CLint at 1 µM in data set [5] was determined as 5 µL/min/mg. In the data set with Mus musculus, the Drug metabolism result is given as “Metabolite_Notdetected”. Also, in data set [6], the clearance is 0.283 mL/min/kg. Further, in data set [7], the bioavailability is 116%. The Drug metabolism entry in the data set with Rattus norvegicus [17] is given as “Metabolite_Notdetected”. The Vd in data set [8] was found to be 0.32 L/kg. For the same molecule, in data set [9], the half-life is 1.9 h. In addition, the half-life in data set [10] was 14 h. For the same molecule, the bioavailability in [11] was 67%. Also, the Drug metabolism entry with Rhesus monkey is recorded as “Metabolite_Notdetected”. Besides, the CL free with Canis familiaris [12] worked out at 56.7 mL/min/kg. This molecule also had a clearance in data set [13] of 10.2 mL/min/kg.

Regarding `COc1cc(-c2cccc(C(F)(F)F)c2)ccc1-n1c(=O)ccc2cc(S(=O)(=O)Nc3ncccn3)ccc21`, the Vd in data set [1] stood at 2.5 L/kg; in [8] it was 0.47 L/kg. Besides, the CL free in the data set on Rattus norvegicus [2] was 883 mL/min/kg; in the data set with Canis familiaris [12] it was 12.8 mL/min/kg. Also, the values for the microsomal CLint at 1 µM in data set [3], in data set [4] and in [5] were 12 µL/min/mg, < 5 µL/min/mg and 5 µL/min/mg, respectively. Besides, the clearance in data set [6] was 0.167 mL/min/kg; in [13] it was 7 mL/min/kg. The bioavailability was determined as 79% in data set [7] and 83% in data set [11]. The half-life in data set [9] is 4.6 h; in [10], 34 h. Also, the Drug uptake entry in the data set with Plasma is given as “Dose-dependent effect”.

Consider `COc1cc(C(F)(F)F)ccc1N1CCOc2cc(S(=O)(=O)Nc3nccs3)ccc21`, for which, in the data set with Rattus norvegicus [2], the CL free amounted to 667 mL/min/kg. The same molecule had a clearance in data set [13] of 4 mL/min/kg.

Regarding `COc1cc(-c2cccc(F)c2)c(F)cc1-n1c(=O)ccc2cc(S(=O)(=O)Nc3ccon3)ccc21` (atropisomer P), the AUC turned out to be 600 µM·h in data set [18] and 65 µM·h in data set [21]. Also, the distribution volume (Vdss) amounted to 1.8 L/kg in the data set with Rattus norvegicus [19] and 0.14 L/kg in the data set on Canis familiaris [24]. The CL free with Rattus norvegicus [2] turned out to be 917 mL/min/kg; in the data set with Canis familiaris [12] it was 33 mL/min/kg. Further, the Stability result in [20] was “Unstable”; in data set [23] it was “Unstable”; in [27], “Stable”; in [28], “Unstable”; in [30], “Stable”. The CL is 0.075 mL/min/kg in the data set on Canis familiaris [22] and 3.17 mL/min/kg in the data set with Rattus norvegicus [31]. The figures for the bioavailability in data set [7] and in data set [11] were 62% and 66%, respectively. In addition, the t1/2 in the data set on Rattus norvegicus [25] was 2.6 h; with Canis familiaris [26], 4 h. For the same molecule, the Tmax in data set [29] amounted to 2.7 h; in [32] it was 4 h.
